Source: PubChem BioAssay (Sanford-Burnham Center for Chemical Genomics)
Compounds with a hit are over-represented: about 1.7% of the library has one in this group of screens.
LMPTP block: blocks human LMPTP phosphatase; P24666; recombinant LMPTP-A, OMFP fluorogenic substrate, fluorescence intensity; inhibition, % at 20 µM; actives 0.22% (n = 360,000); AID 651560;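 active means compounds that cut the enzyme signal by at least half of the control window in the single-dose screen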;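 further: plate controls were DMSO wells with enzyme plus substrate for no effect and substrate without enzyme for full effect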
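test system = LMPTP-A | amount = 0.625 nM LMPTP-A final | reagent = fluorogenic phosphatase substrate OMFP at 400 µM final | incubation = 50 min at room temperature | benchmarks = no-enzyme low control, uninhibited high control | medium = Bis-Tris pH 6.0, DTT, detergent | signal = fluorescence intensity of OMFP turnover product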
Scp-1 inhibitor: Scp-1 (human) phosphatase inhibition. inhibition, % at 20 µM. actives 0.88% (n = 340,000). AID 493091. Recombinant Scp1, phosphopeptide, malachite green phosphate absorbance;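 active means inhibition above about 50% at 20 µM, limit read from the data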;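 further: plate controls were DMSO wells with enzyme for no effect and wells lacking enzyme for full effect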
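Test system: SCP-1 catalytic domain; Buffer or medium: Acidic Tris acetate buffer with magnesium and detergent; Also added: Phosphorylated 17-residue peptide substrate; Compound: single 20 µM dose, 1% DMSO; Schedule: enzyme reaction 45 min at room temperature, colour 5 min, stabilisation 30 min; Signal: Phosphate-binding colour reagent, absorbance read at 630 nm.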
SUMO1 PPI mod: SUMO1-SIM interaction modulation. P63165. SUMO1 binding to a labelled peptide, TR-FRET, 1 h. inhibition, % at 20 µM. actives 0.33% (n = 360,000); in the data active means inhibition above about 37%
DNMT1 inh: blocks human DNA methyltransferase DNMT1 | DNMT1 molecular beacon, Hinp1I cleavage, fluorescence | actives 0.83% (n = 360,000) | inhibition (reported as % activation of signal), % at 10 µM | AID 588458; in the data active means inhibition above about 50%
Target sequence (P26358 504-1616 limits assumed): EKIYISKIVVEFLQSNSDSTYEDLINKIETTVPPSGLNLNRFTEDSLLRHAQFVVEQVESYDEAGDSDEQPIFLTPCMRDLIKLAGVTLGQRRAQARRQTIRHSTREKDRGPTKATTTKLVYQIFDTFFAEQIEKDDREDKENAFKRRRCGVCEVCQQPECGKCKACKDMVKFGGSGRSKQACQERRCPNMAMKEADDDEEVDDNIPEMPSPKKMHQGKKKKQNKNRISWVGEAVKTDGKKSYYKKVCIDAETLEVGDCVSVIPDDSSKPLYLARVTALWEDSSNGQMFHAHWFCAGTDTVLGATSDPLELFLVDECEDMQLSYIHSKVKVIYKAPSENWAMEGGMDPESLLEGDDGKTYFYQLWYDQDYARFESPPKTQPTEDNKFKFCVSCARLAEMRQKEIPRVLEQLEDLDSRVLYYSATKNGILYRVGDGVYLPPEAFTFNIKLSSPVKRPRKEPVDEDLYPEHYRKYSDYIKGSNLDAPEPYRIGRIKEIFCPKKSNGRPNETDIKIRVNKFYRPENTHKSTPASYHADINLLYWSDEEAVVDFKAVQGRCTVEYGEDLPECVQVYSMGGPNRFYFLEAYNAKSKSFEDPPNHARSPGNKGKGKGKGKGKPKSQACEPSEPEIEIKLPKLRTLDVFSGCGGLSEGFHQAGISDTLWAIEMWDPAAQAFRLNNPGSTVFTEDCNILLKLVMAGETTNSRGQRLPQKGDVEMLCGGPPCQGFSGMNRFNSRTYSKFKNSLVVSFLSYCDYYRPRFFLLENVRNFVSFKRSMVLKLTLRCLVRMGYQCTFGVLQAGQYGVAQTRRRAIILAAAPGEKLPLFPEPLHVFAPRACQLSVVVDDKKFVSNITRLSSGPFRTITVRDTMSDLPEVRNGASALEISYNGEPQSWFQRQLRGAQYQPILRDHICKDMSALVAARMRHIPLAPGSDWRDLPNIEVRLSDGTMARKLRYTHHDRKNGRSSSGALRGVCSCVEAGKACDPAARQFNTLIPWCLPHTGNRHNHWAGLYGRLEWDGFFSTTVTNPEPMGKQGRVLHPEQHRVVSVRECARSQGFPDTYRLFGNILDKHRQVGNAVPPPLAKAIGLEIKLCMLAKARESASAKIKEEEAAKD
STEP inh: STEP (human) phosphatase inhibition | recombinant STEP, OMFP fluorogenic substrate, fluorescence | inhibition, % at 20 µM | actives 0.25% (n = 360,000) | AID 588621;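 active means inhibition at 20 µM, scaled per plate between control wells, above about 37%, limit read from the data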;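 further: 0% = DMSO with enzyme and substrate and 100% = substrate only without enzyme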
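Assay system: isolated STEP enzyme / Timing: 20 min at room temperature, dark / Doses: 20 µM, 1% DMSO / Technique: fluorescence intensity, excitation 480 nm, emission 540 nm / Reagent: fluorogenic phosphatase substrate OMFP at 25 µM final / Measure: percent inhibition scaled to no-enzyme and uninhibited-enzyme controls, plate-pattern corrected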
Scp1 confirm: Scp-1 (human) inhibition, single-dose confirmed | AID 540281 | actives 61% (n = 2,500) | recombinant SCP-1 catalytic domain, phosphate release, malachite green absorbance | inhibition, % at 20 µM | shares compounds with Scp-1 inhibitor;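 further: plate controls were DMSO with enzyme for no effect and buffer wells lacking enzyme for full effect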
MG interference: colorimetric interference in Scp-1 counter-screen; Colorimetric interference counterscreen, malachite green absorbance 630 nm; apparent inhibition (interference), % at 20 µM; 2,500 tested, under 10 active; shares compounds with Scp-1 inhibitor; AID 540313;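 further: compounds added after enzyme reaction finished so only phosphate colour detection is probed; plate controls were DMSO wells with completed Scp-1 reaction for no effect and substrate wells lacking enzyme for full effect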
Scp1 DSF: binds human Scp-1, shifting its melting temperature. shares compounds with Scp-1 inhibitor. Recombinant SCP1, Sypro Orange thermal shift Tm. thermal shift relative to vanadate control, % at 40 µM. actives 25% (n = 1,500). AID 540329;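 active means substances whose mean melting-temperature shift, as a percentage of the reference inhibitor's shift, reaches about 5.3%, limit read from the data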;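 further: 0% = Tm of DMSO wells and 100% = Tm with sodium orthovanadate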
DNMT1 inh conf: DNMT1 inhibition confirmation, single concentration; inhibition, % at 10 µM; shares compounds with DNMT1 inh; DNMT1 molecular beacon HinP1I cleavage, fluorescence; AID 602385; actives 8% (n = 2,300);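 active means average inhibition of at least 30% in the single-concentration confirmation test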
DNMT1 interf: shows spectral interference in the DNMT1 beacon assay; shares compounds with DNMT1 inh; actives 1% (n = 2,300); AID 602387; activation (fluorescence interference), % at 10 µM; DNMT1 molecular beacon spectral interference counterscreen, fluorescence 485/520;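 active means activation of at least 30% at 10 µM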;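 further: DNMT1 catalytic domain with a HinP1I cleavage step and a FAM/dabcyl DNA beacon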
* hit, by the source's call; x = not tested or not shown.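 How the source made its calls, unless noted: active means inhibition of at least 30% at 20 µM; inactive means the rest.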

SMILES	LMPTP block	Scp-1 inhibitor	SUMO1 PPI mod	DNMT1 inh	STEP inh	Scp1 confirm	MG interference	Scp1 DSF	DNMT1 inh conf	DNMT1 interf
C=CCOC(=O)Nc1nc(CCNC(=O)OCc2ccccc2)c(C(=O)OC)s1	0.1	x	1.0	x	x	x	x	x	x	x
O=C(Cn1cnc2sc(-c3ccccc3)cc2c1=O)NCc1ccccc1	6.7	83.5*	-7.3	10.6	0.8	62.3*	-16.7	-28.1	x	x
O=C(N/N=C/c1ccc(-c2ccccc2C(=O)O)o1)c1cccs1	4.1	51.8*	24.6	62.6*	4.7	70.8*	-5.7	6.5*	8.8	-0.2
C(=C\c1nc(N2CCCC2)c2ccccc2n1)/c1ccccc1	84.8*	17.6	-1.6	60.5*	1.6	x	x	x	2.8	2.6
O=C(O)COc1ccccc1/C=N/NC(=O)CSc1nc2ccccc2n1Cc1ccccc1Cl	0.6	12.3	3.3	-0.6	0.4	x	x	x	x	x
COc1ccc(C2=NN(c3nc(-c4ccccc4)c(CC(=O)O)s3)C(c3ccco3)C2)cc1 (stereo not drawn)	2.4	10.5	4.2	56.4*	-1.3	x	x	x	4.0	0.8
COCCNC(=O)/C(C#N)=C1\N=C(N)c2ccccc21	-1.5	-1.7	-20.7	3.2	-0.5	x	x	x	x	x
O=C(Nc1ccc2ncccc2c1)c1ccccc1Cl	-2.5	56.7*	-0.6	2.7	-3.6	5.4	-10.7	x	x	x
CN(CC(=O)Nc1cccc(F)c1)C(=O)c1cc(-c2ccco2)nc2ccccc12	33.8	82.6*	10.6	86.6*	16.2	x	x	x	9.2	-0.2
C[C@@H]1CN([C@H](C)CO)C(=O)Cc2cc(NC(=O)CCC(F)(F)F)ccc2O[C@@H]1CN(C)S(=O)(=O)c1ccccc1	-0.1	4.1	0.2	-1.6	0.6	x	x	x	x	x
O=C(COC(=O)c1cc(=O)[nH]c2ccccc12)NC(=O)NC1CCCCC1	1.3	-5.9	-6.4	1.1	-2.3	-19.4	-16.1	x	x	x
CC(=O)Nc1ccc(NC(=O)c2ccco2)cc1	0.0	-17.8	-0.5	1.4	0.1	x	x	x	x	x
O=C(Cc1cccs1)N/N=C/C=C/c1ccco1	12.3	46.4	10.8	66.2*	1.3	x	x	x	0.3	-1.9
CC1(C)Cc2c(c(N3CCCC3)nc3sc4c(N5CCNCC5)ncnc4c23)CO1	x	-11.4	x	x	x	x	x	x	x	x
COc1ccc(C(=O)Nc2ccnn2C2CCN(C(=O)c3cccnc3)CC2)cc1	-0.1	12.9	-1.6	-0.1	0.4	x	x	x	x	x
CCCc1nc2ccc(N)cc2c(=O)n1Cc1ccccc1Cl	1.2	-11.7	-0.1	-0.5	-1.4	x	x	x	x	x
c1ccc(Sc2cccc3ccccc23)c(CNC2=NCCN2)c1	1.8	29.2	-10.3	8.6	-4.0	x	x	x	x	x
COc1cc(C(=O)NNC(=O)COc2ccc(Cl)cc2)ccc1OCC(=O)N1CCOCC1	-0.9	-0.2	-5.8	0.3	0.8	x	x	x	x	x
CCn1c(C)cc(C=C2C(=O)c3ccccc3C2=O)c1C	4.2	-6.5	-18.8	-12.5	0.0	x	x	x	x	x
O=C(CSc1nc(-c2ccccc2)cs1)NC(=O)NCc1ccco1	1.3	-5.5	3.7	-8.4	1.3	x	x	x	x	x
Cc1ccccc1CSCC(=O)NC(=O)NCc1ccco1	12.2	56.4*	5.7	76.2*	7.4	73.3*	-6.5	-15.4	-0.2	5.4
O=C1NC(=S)S/C1=C\c1coc2ccc(O)cc2c1=O	3.2	4.5	5.8	80.9*	67.5*	x	x	x	0.5	0.7
